Assay results from different studies.
Each line is one published result; the experiments were not run side by side.
Target: Myosin-IIIb (MYO3B, Homo sapiens, UniProt Q8WXR4)
Sequence (Q8WXR4 1-1341, as in one of the studies): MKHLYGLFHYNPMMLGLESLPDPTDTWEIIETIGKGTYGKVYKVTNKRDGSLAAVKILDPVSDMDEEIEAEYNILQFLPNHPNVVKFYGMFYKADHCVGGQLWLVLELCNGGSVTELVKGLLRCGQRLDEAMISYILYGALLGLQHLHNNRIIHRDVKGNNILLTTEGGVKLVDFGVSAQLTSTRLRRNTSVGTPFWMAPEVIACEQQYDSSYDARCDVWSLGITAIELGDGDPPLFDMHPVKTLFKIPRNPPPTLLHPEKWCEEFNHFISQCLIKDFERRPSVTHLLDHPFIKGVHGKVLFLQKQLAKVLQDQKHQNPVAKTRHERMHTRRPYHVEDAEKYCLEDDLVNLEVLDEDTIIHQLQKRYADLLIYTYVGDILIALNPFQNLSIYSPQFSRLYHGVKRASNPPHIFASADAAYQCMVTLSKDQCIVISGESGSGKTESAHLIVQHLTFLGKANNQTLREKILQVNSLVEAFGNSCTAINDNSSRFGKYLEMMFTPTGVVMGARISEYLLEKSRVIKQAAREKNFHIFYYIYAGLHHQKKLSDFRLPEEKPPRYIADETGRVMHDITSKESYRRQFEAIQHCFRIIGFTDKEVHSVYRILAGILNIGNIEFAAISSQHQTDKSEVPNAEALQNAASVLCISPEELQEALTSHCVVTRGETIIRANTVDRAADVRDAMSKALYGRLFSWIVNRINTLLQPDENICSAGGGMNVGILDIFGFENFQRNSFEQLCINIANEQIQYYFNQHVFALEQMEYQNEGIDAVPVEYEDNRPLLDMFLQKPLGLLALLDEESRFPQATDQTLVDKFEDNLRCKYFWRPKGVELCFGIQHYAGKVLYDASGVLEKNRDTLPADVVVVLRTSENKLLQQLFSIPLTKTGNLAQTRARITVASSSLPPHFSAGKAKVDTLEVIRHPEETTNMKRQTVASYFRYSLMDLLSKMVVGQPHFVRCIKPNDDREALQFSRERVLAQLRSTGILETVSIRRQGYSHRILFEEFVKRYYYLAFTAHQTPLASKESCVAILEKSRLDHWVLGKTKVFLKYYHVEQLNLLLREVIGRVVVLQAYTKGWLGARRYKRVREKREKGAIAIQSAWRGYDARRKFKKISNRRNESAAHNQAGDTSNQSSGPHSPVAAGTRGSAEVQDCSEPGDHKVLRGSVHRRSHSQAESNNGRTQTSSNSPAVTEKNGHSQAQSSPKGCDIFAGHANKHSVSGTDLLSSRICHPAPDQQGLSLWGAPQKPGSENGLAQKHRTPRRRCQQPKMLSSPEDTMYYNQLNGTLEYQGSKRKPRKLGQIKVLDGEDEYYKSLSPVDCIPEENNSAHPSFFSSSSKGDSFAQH

Structure (SMILES) | assay | setting | endpoint | value
CCN(CC)CCNC(=O)c1c(C)[nH]c(/C=C2\C(=O)Nc3ccc(Cl)cc32)c1C | enzyme activity, inhibitor | 0.5 µM | remaining activity | 41.3%
COc1cc(Cl)c(C(=O)N[C@@H](CN[C@H]2CC[C@@H](N)CC2)Cc2ccc(C#N)cc2)cc1-c1ccc(CN[C@H](C)c2ccc(C)cc2)o1 | enzyme activity, inhibitor | 1 µM | remaining activity | 116%
Cc1sc(C(=O)NC2COC2)cc1-n1cc(NC(=O)Nc2c(F)cccc2Cl)cn1 | enzyme activity, inhibitor | 10 µM | remaining activity | 73.5%
CSc1cccnc1N1CCN(Cc2nc3ccccc3[nH]2)CC1 | binding, competition with immobilised ligand | 1 µM | remaining binding | 100%
C[S+]([O-])c1ccc(-c2nc(-c3ccncc3)c(-c3ccc(F)cc3)[nH]2)cc1 (centres unmarked) | cell-free assay | 0.5 µM | remaining signal | 104%
O=C(Nc1cnn(-c2csc(C(=O)NC3COC3)c2)c1)Nc1ccccc1Cl | enzyme activity, inhibitor | 5 µM | remaining activity | 128%
CC(C)(O)[C@H]1CC[C@H](Nc2ccc3ncc(-c4cccc(C(F)(F)F)c4)n3n2)CC1 | enzyme activity, inhibitor | 1 µM | remaining activity | 85.1%
CCC(=N\O)/C(C)=C/c1ccc(F)cc1 | binding, competition with immobilised ligand | 1 µM | remaining binding | 100%
O=C(O)c1ccc2c3c1cccc3c(=O)n1c3ccccc3nc21 | enzyme activity, inhibitor | 0.5 µM | remaining activity | 96.7%
CN1CCN(C(=O)c2ccc3cc(CCNc4ccnc5ccc(C#N)cc45)ccc3c2)CC1 | binding, competition with immobilised ligand | 2 µM | inhibition | > 35%
Nc1ncnc2occ(-c3ccc(NC(=O)Nc4cc(C(F)(F)F)ccc4F)cc3)c12 | cell-free assay | 20 µM | remaining signal | 25%
CN1CC(Oc2cnc(C#N)cc2-c2ccn3nc(NC(=O)C4CC4)cc3c2)C1 | enzyme activity, inhibitor | 1 µM | inhibition | -2%
Cc1ccc(C(=O)Nc2ccc(CN3CCN(C)CC3)c(C(F)(F)F)c2)cc1C#Cc1cnc2cccnn12 | enzyme activity | 23.5 nM | remaining activity | 79%
Cn1nc(C(=O)NCc2ccc(C(=O)O)cc2)cc1-c1ccc2[nH]ccc2c1 | binding, competition with immobilised ligand | 0.1 µM | remaining binding | 100%
